For 13 molecules, IC50 results are on record in ChEMBL document CHEMBL1134494, “2-Amino-6-arylsulfonylbenzonitriles as non-nucleoside reverse transcriptase inhibitors of HIV-1” (J Med Chem, 2001).

Experiment [1] relates to HeLa. The experiment in a line: Antiviral activity against V106A mutant virus in the HeLa MAGI assay. The class given is functional, cell-based, Homo sapiens. In short, it runs like this:
(§1)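 Isogenic recombinant HIV-1 strains carrying the listed RT mutations were tested against the test compounds in HeLa MAGI indicator cells. Beta-galactosidase was quantified by activation of a chemiluminescent substrate 3 days after infection. IC50 was the concentration inhibiting 50% of the HIV-1-induced beta-galactosidase signal relative to untreated controls. It was determined for each recombinant virus.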

The test system of experiment [2] is HeLa. Briefly: Antiviral activity against G190A mutant virus in the HeLa MAGI assay. The class given is functional, cell-based, Homo sapiens. A digest of the protocol:
as §1

Experiment [3] concerns HeLa. The experiment in a line: Antiviral activity against K103N mutant virus in the HeLa MAGI assay. In kind it is functional, cell-based, Homo sapiens. In short, it runs like this:
as §1

Experiment [4] relates to HeLa. The experiment in a line: Antiviral activity against Y181C mutant virus in the HeLa MAGI assay. The class given is functional, cell-based, Homo sapiens. In short, it runs like this:
as §1

Experiment [5] concerns HeLa. Briefly: Antiviral activity against K103N/L100I mutant virus in the HeLa MAGI assay. In kind it is functional, cell-based, Homo sapiens. A digest of the protocol:
as §1

Experiment [6] deals with HeLa. The experiment in a line: Antiviral activity against P236L mutant virus in the HeLa MAGI assay. The class given is functional, cell-based, Homo sapiens. A digest of the protocol: as §1
Experiment [7] concerns HeLa. The experiment in a line: Antiviral activity against V108I mutant virus in the HeLa MAGI assay. The class given is functional, cell-based, Homo sapiens. A digest of the protocol: as §1
Experiment [8] has as its system HeLa. Briefly: Antiviral activity against V108I/Y181C mutant virus in the HeLa MAGI assay. In kind it is functional, cell-based, Homo sapiens. A digest of the protocol: as §1
Experiment [9] relates to HeLa. Briefly: Antiviral activity against E138K mutant virus in the HeLa MAGI assay. The class given is functional, cell-based, Homo sapiens. In short, it runs like this:
as §1

For experiment [10], the system named is HeLa. Briefly: Antiviral activity against K103N/Y181C mutant virus in the HeLa MAGI assay. In kind it is functional, cell-based, Homo sapiens. In short, it runs like this:
as §1

The subject of experiment [11] is HeLa. Briefly: Antiviral activity against Y188C mutant virus in the HeLa MAGI assay. The class given is functional, cell-based, Homo sapiens. A digest of the protocol:
as §1

Experiment [12] relates to HeLa. Briefly: Antiviral activity against V106A/Y181C mutant virus in the HeLa MAGI assay. In kind it is functional, cell-based, Homo sapiens. A digest of the protocol: as §1
The test system of experiment [13] is HeLa. Briefly: Antiviral activity against K103N/P225H mutant virus in the HeLa MAGI assay. The class given is functional, cell-based, Homo sapiens. In short, it runs like this:
as §1

The test system of experiment [14] is HeLa. The experiment in a line: Antiviral activity against wild-type HIV-1 in the HeLa MAGI assay. The note with it: Homo sapiens. In kind it is functional, cell-based. In short, it runs like this: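 HeLa MAGI cells were infected with isogenic recombinant HIV-1. After 3 days, β-galactosidase was quantified by chemiluminescent substrate activation. IC50 is the concentration inhibiting 50% of the HIV-1-induced β-galactosidase signal relative to untreated controls.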

The subject of experiment [15] is HeLa. Briefly: Antiviral activity against K103N/V108I mutant virus in the HeLa MAGI assay. The class given is functional, cell-based, Homo sapiens. In short, it runs like this:
as §1

In experiment [16] the test system is Human immunodeficiency virus 1. Briefly: Antiviral activity against HIV-1 infected human MT-4 cells. In kind it is functional, organism-based. The note with it: Human immunodeficiency virus 1, MT4. In short, it runs like this:
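HTLV-1-transformed MT4 cells were infected with HIV-1 strain 3B at 100× the amount giving a 50% drop in cell growth. They were cultured 5 days with a range of compound concentrations. IC50 is the concentration restoring 50% of infected-cell growth (cytopathic effect) relative to uninfected MT4 controls.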

The test system of another experiment is MT4. Briefly: Cell culture cytotoxicity against MT-4 cells. Conditions: Homo sapiens. The class given is functional, cell-based. A digest of the protocol:
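MT4 cells were exposed to compound in parallel with the 5-day HIV-1 strain 3B cytopathic-effect assay. Compound-induced cytotoxicity is reported as the cell culture cytotoxicity IC50 (CCIC50).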

Experiment [17] deals with Human immunodeficiency virus type 1 reverse transcriptase (Human immunodeficiency virus 1, UniProt Q72547). Briefly: Inhibitory activity against HIV-1 reverse transcriptase. A digest of the protocol:
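Recombinant HIV RT at 1 nM was combined with 40 nM Eu-chelate-labeled biotinylated DNA primer/RNA template and 100 nM Cy5-dUTP. Reactions were started with enzyme.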

Consider `Cc1ccnc2c1NC(=O)c1cccnc1N2C1CC1` [NEVIRAPINE], for which the IC50 was roughly 10000 nM in the experiment on HeLa [1]; greater than 10000 nM with HeLa [2]; 7100 nM with HeLa [3]; greater than 10000 nM in the experiment on HeLa [4]; 10000 nM in the experiment with HeLa [5]; 56 nM with HeLa [6]. The IC50 in the experiment on HeLa [7] was 340 nM; in the experiment on HeLa [8] it was greater than 10000 nM; with HeLa [9] it was 72 nM; in the experiment on HeLa [10] it was greater than 50000 nM; with HeLa [11] it was 2200 nM; in the experiment with HeLa [12], greater than 10000 nM. In addition, the IC50 with HeLa [13] came to 10000 nM; in the experiment on HeLa [14] it was 89 nM; in the experiment with HeLa [15], 21000 nM.

Regarding `Cc1cc(C)cc(S(=O)(=O)c2cccc(N)c2C#N)c1`, the IC50 with HeLa [1] is 2.4 nM; in the experiment on HeLa [2], 30 nM; in the experiment on HeLa [3], 1100 nM; in the experiment on HeLa [4], 14000 nM; in experiment [16] it was 10 nM; in the experiment on HeLa [5] it was 3000 nM. Further, the IC50 in the experiment with HeLa [6] is 5 nM; in the experiment with HeLa [7], 17 nM; in the experiment on HeLa [8], 13000 nM; in the experiment with HeLa [9] it was 17 nM; with HeLa [10] it was greater than 50000 nM; in the experiment on HeLa [11], 210 nM. The IC50 in the experiment on HeLa [12] was 490 nM; in the experiment with MT4, greater than 200000 nM; with HeLa [13], 3300 nM; with HeLa [14] it was 11 nM; in the experiment with HeLa [15], 4800 nM.

Take `O=C1Nc2ccc(Cl)cc2[C@@](C#CC2CC2)(C(F)(F)F)O1` [EFAVIRENZ]: the IC50 in the experiment with HeLa [1] amounted to 1.5 nM; in the experiment with HeLa [2], 6.4 nM; in the experiment with HeLa [3], 24 nM; in the experiment with HeLa [4], 1.8 nM; in the experiment with HeLa [5], 1600 nM; in the experiment with HeLa [6], 0.5 nM. Also, the IC50 amounted to 1.4 nM in the experiment on HeLa [7]; 3.3 nM in the experiment on HeLa [8]; 0.8 nM in the experiment on HeLa [9]; 42 nM in the experiment with HeLa [10]; 1.2 nM with HeLa [11]; 3.3 nM with HeLa [12]. The IC50 with HeLa [13] was 130 nM; in the experiment with HeLa [14], 0.9 nM; with HeLa [15] it was 74 nM.

Take `N#Cc1c(N)cccc1[S+]([O-])c1ccccc1Br` (configuration not stated): the IC50 was greater than 19000 nM in experiment [17], 39200 nM in experiment [16] and 168000 nM in the experiment on MT4.

For `N#Cc1c(N)cccc1S(=O)(=O)c1ccccc1Cl`, the IC50 in experiment [17] was 5900 nM; in experiment [16], 4100 nM; in the experiment on MT4, greater than 200000 nM.

Turning to `O=[N+]([O-])c1ccccc1Sc1ccccc1[N+](=O)[O-]`, the IC50 in [17] is greater than 20000 nM; in experiment [16] it was 93500 nM; in the experiment on MT4 it was greater than 200000 nM.

Take `N#Cc1c(N)cccc1Sc1ccccc1`: the values for the IC50 (in experiment [17]; in experiment [16]; in the experiment with MT4) were 8700 nM, 14600 nM and 168000 nM, respectively.

Take `N#Cc1c(N)cccc1S(=O)(=O)c1ccccc1F`: the IC50 came to 5000 nM in [17], 3000 nM in [16] and 57000 nM with MT4.

As for `N#Cc1c(N)cccc1S(=O)(=O)c1cccc(Cl)c1`, the IC50 is 400 nM in experiment [17], 590 nM in experiment [16] and greater than 200000 nM with MT4.

`Cc1cccc(Sc2cccc(N)c2C#N)c1`: the IC50 was 960 nM in experiment [17], 6100 nM in experiment [16] and 79000 nM with MT4.

Regarding `Cc1ccc([S+]([O-])c2cccc(N)c2C#N)cc1` (configuration not stated), the IC50 in experiment [17] was greater than 21000 nM; in [16], 49000 nM; in the experiment on MT4, greater than 200000 nM.

With `N#Cc1c(N)cccc1Sc1cccc(F)c1`, the values for the IC50 (in [17]; in experiment [16]; in the experiment with MT4) were 12000 nM, 9800 nM and 162000 nM, respectively.

Regarding `N#Cc1cccc([S+]([O-])c2cccc(N)c2C#N)c1` (configuration not stated), the IC50 is greater than 15000 nM in experiment [17], 14200 nM in experiment [16] and greater than 200000 nM in the experiment on MT4.
